From ChEMBL document CHEMBL1146516, “Isolation and characterization of polybrominated diphenyl ethers as inhibitors of microtubule assembly from the marine sponge Phyllospongia dendyi collected at Palau” (J Nat Prod, 2004)
Calls of active or inactive are those of the source. No cut-off for these calls is given here.

Assays:
Oocyte = experiment: Inhibition of 1-methyladenine-stimulated meiotic maturation in Asterina pectinifera immature oocytes assessed as germinal vesicle breakdown at 100 uM after 60 mins; assay type: functional, cell-based; conditions: Patiria pectinifera
Procedure, shortened: (§1)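 Immature oocytes from wild-caught Asterina pectinifera ovaries, 100 cells/mL; DMSO-dissolved sample added, held on ice 10 min, then 1-MeAde (1.25 µM, as added) added; incubated 20 °C for 60 min; germinal vesicle state scored under inverted microscope.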

Sus scrofa = species on record: Sus scrofa; experiment: Inhibition of pig brain microtubule assembly at 100 uM
Procedure, shortened: (§2)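 Microtubule protein purified from fresh porcine brain by repeated polymerization/depolymerization cycles in 100 mM MES, 1 mM EGTA, 0.5 mM MgCl2, 1 mM GTP, 1 mM 2-mercaptoethanol, pH 6.5; 1.3 mg/mL protein; DMSO-dissolved sample (final DMSO <2%); assembly followed by turbidity at 400 nm, 37 °C.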

[1] = Inhibition of pig brain microtubule assembly; set-up: species or system Sus scrofa; procedure, shortened: as §2
[2] = Inhibition of 1-methyladenine-stimulated meiotic maturation in Asterina pectinifera immature oocytes assessed as germinal vesicle breakdown after 60 mins; assay type: functional, cell-based, Patiria pectinifera; conditions: oocyte; procedure, shortened: as §1

SMILES: COc1cc(Br)c(Br)c(Br)c1Oc1cc(Br)cc(Br)c1O
- Activity (Oocyte): inactive
- Activity (Sus scrofa): inactive

SMILES: COc1cc(Br)cc(Br)c1Oc1cc(Br)cc(Br)c1O
- Activity (Oocyte): inactive
- Activity (Sus scrofa): inactive

SMILES: Oc1c(Br)cc(Br)cc1Oc1c(Br)cc(Br)c(Br)c1O
- IC50 [1]: 33.5 µM
- IC50 [2]: 4.2 µM

SMILES: COc1cc(Br)c(Br)c(Br)c1Oc1cc(Br)cc(Br)c1OC
- Activity (Oocyte): inactive
- Activity (Sus scrofa): inactive

SMILES: COc1c(Br)c(Br)c(Br)c(Br)c1Oc1cc(Br)cc(Br)c1O
- Activity (Oocyte): inactive
- Activity (Sus scrofa): inactive

SMILES: COc1cc(Br)cc(Br)c1Oc1c(Br)ccc(Br)c1O
- Activity (Oocyte): inactive
- Activity (Sus scrofa): inactive

SMILES: Oc1cc(Br)c(Br)c(Br)c1Oc1c(Br)ccc(Br)c1O
- IC50 [1]: 20.9 µM
- IC50 [2]: 4.2 µM

SMILES: COc1c(Br)c(Br)cc(Br)c1Oc1cc(Br)cc(Br)c1O
- Activity (Oocyte): inactive
- Activity (Sus scrofa): inactive

SMILES: Oc1c(Br)cc(Br)cc1Oc1ccc(Br)cc1Br
- Activity (Oocyte): inactive
- Activity (Sus scrofa): inactive

SMILES: COc1cc(Br)cc(Br)c1Oc1cc(Br)cc(Br)c1OC
- Activity (Oocyte): inactive
- Activity (Sus scrofa): inactive

SMILES: Oc1c(Br)cc(Br)cc1Oc1c(O)c(Br)c(Br)c(Br)c1Br
- IC50 [1]: 29.6 µM
- IC50 [2]: 3.6 µM
